Calls of active or inactive are those of the source. The rule behind the calls is not given here.

The test system of data set [1] is Hepatocyte. Briefly: Inhibition of GO/LDHA in hyperoxaluric-primary hepatocyte isolated from Hoga1-knockdown PH3 C57BL/6 mouse assessed as relative oxalate output at 10 uM measured at 48 hrs in the presence of hydroxyproline relative to control. It is filed as cell-based. The essentials: (§1)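 Hoga1-/- mouse primary hepatocytes challenged with 10 mM hydroxyproline, inhibitor 10 μM; extracellular oxalate measured by colorimetric kit 24 and 48 h after dosing, given as ratio to oxalate without inhibitor; negative values are below detection limit; mean of three/four replicates ± SD.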

In data set [2] the test system is Hepatocyte. Briefly: Inhibition of GO/LDHA in hyperoxaluric-primary hepatocyte isolated from Grhpr-knockdown PH2 C57BL/6 mouse assessed as relative oxalate output at 10 uM measured at 48 hrs in the presence of glycolate relative to control. It is filed as cell-based. The essentials:
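Grhpr-/- mouse primary hepatocytes cultured with 10 mM glycolate, inhibitor at 10 μM; extracellular oxalate determined colorimetrically at 24 and 48 h post-treatment, expressed relative to untreated medium (RO); negative RO means below detection limit; three/four replicates, mean ± SD.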

In the next data set the test system is HEK293. Briefly: Cytotoxicity against HEK293 cells assessed as reduction in cell viability upto 50 uM measured after 48 hrs by MTT assay. The class given is toxicity, cell-based. The note with it: human, hek293, 48 h.
Data set [3] addresses T1, L-lactate dehydrogenase B chain (Homo sapiens, UniProt P07195). Nature of the data set: Non-competitive inhibition of human recombinant LDHB assessed as inhibition constant using varying concentration of pyruvate as substrate preincubated for 10 mins followed by substrate addition and measured every 60 sec for 10 mins in the presence of NADH by fluorescence assay.
Data set [4] has as its target T2, L-lactate dehydrogenase A chain (Homo sapiens, UniProt P00338). Briefly: Inhibition of human recombinant LDHA using pyruvate as substrate preincubated for 10 mins followed by substrate addition and measured every 60 sec for 10 mins in the presence of NADH by fluorescence assay.
The target of data set [5] is T1, L-lactate dehydrogenase B chain. Briefly: Inhibition of human recombinant LDHB using pyruvate as substrate preincubated for 10 mins followed by substrate addition and measured every 60 sec for 10 mins in the presence of NADH by fluorescence assay.
Data set [6] concerns Hepatocyte. Nature of the data set: Inhibition of GO/LDHA in hyperoxaluric-primary hepatocyte isolated from Agxt1 knockdown PH1 C57BL/6 mouse assessed as relative oxalate output at 10 uM measured at 24 hrs in the presence of glycolate relative to control. The class given is cell-based. The essentials: (§2)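 Agxt1-/- mouse primary hepatocytes cultured with 5 mM glycolate, inhibitor at 10 μM; extracellular oxalate measured by colorimetric kit 24 and 48 h after inhibitor addition; relative oxalate = oxalate with inhibitor over oxalate without inhibitor; negative values mean below detection limit; mean of three/four replicates ± SD.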

For data set [7], the target named is T3, 2-Hydroxyacid oxidase 1 (Mus musculus, UniProt Q9WU19).
T3 sequence (Q9WU19 whole entry): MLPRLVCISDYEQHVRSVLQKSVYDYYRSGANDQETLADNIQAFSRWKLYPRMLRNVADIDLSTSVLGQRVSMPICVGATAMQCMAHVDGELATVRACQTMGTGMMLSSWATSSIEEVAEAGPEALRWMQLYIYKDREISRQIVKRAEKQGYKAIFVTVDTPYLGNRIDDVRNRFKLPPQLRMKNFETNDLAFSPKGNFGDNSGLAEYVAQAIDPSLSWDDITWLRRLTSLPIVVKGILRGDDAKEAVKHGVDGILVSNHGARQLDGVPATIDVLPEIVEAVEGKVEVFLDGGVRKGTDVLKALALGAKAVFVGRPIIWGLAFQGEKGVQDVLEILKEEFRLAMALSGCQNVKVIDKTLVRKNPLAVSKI
Briefly: Inhibition of N-terminal His-tagged mouse recombinant glycolate oxidase expressed in Escherichia coli BL21 (DE3) cells using glycolate as substrate preincubated for 10 mins followed by substrate addition and measured after 10 mins by Amplex red and horseradish peroxidase based fluorescence assay.

The target in data set [8] is T4, 2-Hydroxyacid oxidase 1 (Homo sapiens, UniProt Q9UJM8).
T4 sequence (Q9UJM8 whole entry): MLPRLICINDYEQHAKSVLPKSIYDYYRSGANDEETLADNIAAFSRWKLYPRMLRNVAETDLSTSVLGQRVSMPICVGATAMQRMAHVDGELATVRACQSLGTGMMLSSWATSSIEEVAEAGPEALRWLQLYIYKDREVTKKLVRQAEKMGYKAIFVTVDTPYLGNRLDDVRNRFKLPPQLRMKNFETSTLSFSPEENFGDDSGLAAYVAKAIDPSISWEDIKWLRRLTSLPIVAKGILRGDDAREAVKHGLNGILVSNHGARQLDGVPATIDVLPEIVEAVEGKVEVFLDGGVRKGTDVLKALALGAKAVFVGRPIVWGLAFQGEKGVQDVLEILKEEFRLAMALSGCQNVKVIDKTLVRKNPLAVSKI
Nature of the data set: Non-competitive mixed inhibition of N-terminal His-tagged human recombinant glycolate oxidase expressed in Escherichia coli BL21 (DE3) cells assessed as inhibition constant using varying concentration of glycolate as substrate measured every 60 sec for 15 mins by Amplex red and horseradish peroxidase based fluorescence assay.

In data set [9] the test system is Hepatocyte. Briefly: Cytotoxicity against hyperoxaluric-primary hepatocyte isolated from Hoga1-knockdown PH3 C57BL/6 mouse assessed as cell death at 10 uM by MTS assay. It is filed as toxicity, cell-based. Particulars: hepatocytes, Hoga1-knockdown PH3, 10 µM. The essentials:
(§3)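 Primary hepatocytes from Agxt1-/- (PH1, 5 mM glycolate), Grhpr-/- (PH2, 10 mM glycolate) or Hoga1-/- (PH3, 10 mM hydroxyproline) mice, incubated with inhibitor at 10 μM; viability followed through the oxalate assay by MTS tetrazolium method.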

In data set [10] the test system is Hepatocyte. Nature of the data set: Inhibition of GO/LDHA in hyperoxaluric-primary hepatocyte isolated from Agxt1 knockdown PH1 C57BL/6 mouse assessed as relative oxalate output at 10 uM measured at 48 hrs in the presence of glycolate relative to control. It is filed as cell-based. The essentials:
as §2

Data set [11] addresses T5, 2-Hydroxyacid oxidase 1 (Homo sapiens) (UniProt Q9UJM8).
T5 sequence (whole entry): T4 sequence (Q9UJM8 whole entry)
Briefly: Reversible inhibition of N-terminal His-tagged human recombinant glycolate oxidase expressed in Escherichia coli BL21 (DE3) cells assessed as enzyme recovery using glycolate as substrate at 100 times of IC50 concentration preincubated for 30 mins followed by substrate addition and measured every 60 sec for 15 mins by jump-dilution based Amplex red and horseradish peroxidase fluorescence assay. Particulars: time 45.0 min.

In data set [12] the target is T2, L-lactate dehydrogenase A chain. Briefly: Non-competitive inhibition of human recombinant LDHA assessed as inhibition constant using varying concentration of pyruvate as substrate preincubated for 10 mins followed by substrate addition and measured every 60 sec for 10 mins in the presence of NADH by fluorescence assay.
Data set [13] shares this target. Briefly: Non-competitive inhibition of human recombinant LDHA assessed as decrease in Vmax with no effect on Km using pyruvate as substrate upto 20 uM.
The target of data set [14] is T5, 2-Hydroxyacid oxidase 1 (Homo sapiens). Nature of the data set: Reversible inhibition of N-terminal His-tagged human recombinant glycolate oxidase expressed in Escherichia coli BL21 (DE3) cells assessed as enzyme recovery using glycolate as substrate at 10 times of IC50 concentration preincubated for 30 mins followed by substrate addition and measured every 60 sec for 15 mins by jump-dilution based Amplex red and horseradish peroxidase fluorescence assay. Particulars: time 45.0 min.

The subject of data set [15] is Hepatocyte. Briefly: Inhibition of GO/LDHA in hyperoxaluric-primary hepatocyte isolated from Hoga1-knockdown PH3 C57BL/6 mouse assessed as relative oxalate output at 10 uM measured at 24 hrs in the presence of hydroxyproline relative to control. The class given is cell-based. The essentials: as §1
The subject of data set [16] is Hepatocyte. Briefly: Cytotoxicity against hyperoxaluric-primary hepatocyte isolated from Agxt1-knockdown PH1 C57BL/6 mouse assessed as cell death at 10 uM by MTS assay. It is filed as toxicity, cell-based. Particulars: hepatocytes, Agxt1-knockdown PH1, 10 µM. The essentials:
as §3

T1 sequence (P07195 whole entry): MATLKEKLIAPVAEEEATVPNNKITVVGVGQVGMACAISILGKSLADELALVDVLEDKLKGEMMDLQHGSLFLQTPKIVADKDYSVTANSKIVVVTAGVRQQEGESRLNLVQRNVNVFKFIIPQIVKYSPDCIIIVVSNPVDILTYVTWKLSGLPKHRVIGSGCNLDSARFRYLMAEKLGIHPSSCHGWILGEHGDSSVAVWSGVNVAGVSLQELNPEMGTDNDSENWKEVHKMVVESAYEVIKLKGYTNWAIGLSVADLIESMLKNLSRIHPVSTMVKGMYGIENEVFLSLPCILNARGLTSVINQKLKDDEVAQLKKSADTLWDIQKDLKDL

For the molecule `N.N.O=C(O)c1cc(-c2ccc(CN(Cc3ccccc3)Cc3ccc(-c4ccc(O)c(C(=O)O)c4)o3)o2)ccc1O`, the fold change (FC) came out at 0.47 with Hepatocyte [1]; 0.76 in the data set with Hepatocyte [2]; 0.66 with Hepatocyte [6]; 0.76 in the data set on Hepatocyte [10]; 0.41 with Hepatocyte [15]. Also, the Activity result in the data set on HEK293, in the data set with Hepatocyte [9] and in the data set with Hepatocyte [16] was “Non-Toxic” throughout. Besides, the figures for the inhibitory constant (Ki) (in [3]; on 2-Hydroxyacid oxidase 1 [8]; in [12]) were 0.7 µM, 2.3 µM and 0.09 µM, respectively. In addition, the IC50 was 0.4 µM in data set [4], 0.2 µM in data set [5] and 1.8 µM at 2-Hydroxyacid oxidase 1 [7]. Moreover, the inhibition entry in data set [11], in [13] and in [14] was “Active” in each case.

(Values after ChEMBL document CHEMBL5120856, “New salicylic acid derivatives, double inhibitors of glycolate oxidase and lactate dehydrogenase, as effective agents decreasing oxalate production” (Eur J Med Chem, 2022).)
